SMILES strings stand for the structures. Calls of active or inactive are those of the source. No cut-off for these calls is given here.

Experiment [1] concerns MDA-MB-231. As to the kind of experiment: Growth inhibition of human MDA-MB-231 cells after 48 hrs by SRB assay. The format is functional. Conditions: for CC50: read-out: LC50 (the source's name). In a few lines:
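Cells were exposed to compound for 48 h, and growth was read by sulforhodamine B staining. TGI (total growth inhibition concentration, μM) was taken from concentration–response curves, n = 3, means ± SEM. MDA-MB-231 cells were grown in IMEM with 10% FBS at 37 °C in 5% CO2.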

Experiment [2] relates to MDA-MB-157. The experiment is described as follows: Growth inhibition of human MDA-MB-157 cells after 48 hrs by SRB assay. The conditions noted are these: for CC50: read-out: LC50 (the source's name). The format is functional. Background: The SRB assay estimates cell density from bound dye.
Experiment [3] relates to BT-549. The experiment is described as follows: Growth inhibition of human BT-549 cells after 48 hrs by SRB assay. The format is functional. Conditions: for CC50: read-out: LC50 (the source's name).
For experiment [4], the system named is HCC1806. The experiment is described as follows: Growth inhibition of human HCC1806 cells after 48 hrs by SRB assay. The format is functional. Conditions: for CC50: read-out: LC50 (the source's name).
The test system of experiment [5] is MDA-MB-468. As to the kind of experiment: Growth inhibition of human MDA-MB-468 cells after 48 hrs by SRB assay. The format is functional. Conditions: for CC50: read-out: LC50 (the source's name).
Experiment [6] relates to MDA-MB-453. As to the kind of experiment: Growth inhibition of human MDA-MB-453 cells after 48 hrs by SRB assay. The conditions noted are these: for CC50: read-out: LC50 (the source's name). The format is functional.
The species entered for experiment [7] is Homo sapiens. The experiment is described as follows: Selectivity index, ratio of LC50 for growth inhibitor of human MDA-MB-157 to LC50 for growth inhibitor of human MDA-MB-231. The format is functional. In a few lines:
(§1)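 Selectivity index is the LC50 of the named TNBC line divided by the LC50 in MDA-MB-231 cells.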

The species named for experiment [8] is Homo sapiens. As to the kind of experiment: Selectivity index, ratio of LC50 for growth inhibitor of human BT-549 to LC50 for growth inhibitor of human MDA-MB-231. The format is functional. Summed up: as §1
For experiment [9], the species on record is Homo sapiens. As to the kind of experiment: Selectivity index, ratio of LC50 for growth inhibitor of human […] to LC50 for growth inhibitor of human MDA-MB-231. The format is functional. Summed up:
as §1

Experiment [10] is filed under the species Homo sapiens. The experiment is described as follows: Selectivity index, ratio of LC50 for growth inhibitor of human MDA-MB-468 to LC50 for growth inhibitor of human MDA-MB-231. The format is functional. In a few lines:
as §1

The species named for experiment [11] is Homo sapiens. The experiment is described as follows: Selectivity index, ratio of LC50 for growth inhibitor of human MDA-MB-453 to LC50 for growth inhibitor of human MDA-MB-231. The format is functional. In a few lines: as §1
The species entered for experiment [12] is Homo sapiens. The experiment is described as follows: Selectivity index, ratio of TGI for growth inhibitor of human BT-549 to TGI for growth inhibitor of human MDA-MB-231. The format is functional.
Experiment [13] relates to MDA-MB-231. The experiment is described as follows: Cytotoxicity against human MDA-MB-231 cells assessed as reduction in cell viability at 0.03 to 3 uM after 48 hrs by SRB assay. The format is functional, cell-based. Conditions: dose microM 0.03-3, time 48.0 hrs.
Experiment [14] concerns MDA-MB-453. The experiment is described as follows: Cytotoxicity against human MDA-MB-453 cells assessed as reduction in cell viability at 0.03 to 3 uM after 48 hrs by SRB assay. The format is functional, cell-based. Conditions: dose microM 0.03-3, time 48.0 hrs.

As a reminder, the GI50 is the concentration giving 50% growth inhibition. One may read the TGI as the concentration giving total growth inhibition. `C=CCCCCC/C=C\CC#CC#C[C@@H](O)C=C`: the GI50 amounted to 51 nM in experiment [1]; 59 nM in experiment [2]; 220 nM in [3]; 300 nM in experiment [4]; 850 nM in [5]; 2800 nM in experiment [6]. In addition, the TGI was 89 nM in experiment [1]; 130 nM in experiment [2]; 420 nM in [3]; 540 nM in [4]; 2000 nM in experiment [5]; above 5000 nM in experiment [6]. Further, the CC50 in experiment [1] is 170 nM; in experiment [2], 290 nM; in experiment [3], 900 nM; in [4], 1200 nM; in [5] it was 4400 nM; in experiment [6], above 5000 nM. Moreover, the RatioLC50 in [7] is 1.7; in experiment [8], 5.3; in experiment [9] it was 7.1; in experiment [10] it was 26; in experiment [11], above 29. In addition, in experiment [12], the Selectivity Index came to 7.3.

`C=CCCC/C=C\C(C#CC#C[C@H](O)C=C)OC(C)=O` (stereo not given in full): the TGI in experiment [1] is 2500 nM; in experiment [3] it was 2000 nM. Besides, the Selectivity Index in experiment [12] was 0.8.

Turning to `C=CCCCCCC(O)/C=C/C#CC#C[C@@H](O)C=C` (single isomer, unassigned) [DENDROARBOREOL B], the TGI in [1] is 160 nM; in experiment [3], 1100 nM. In experiment [12], the Selectivity Index amounted to 6.9.

For `O=C(Nc1ccccc1)c1cc([N+](=O)[O-])ccc1Cl`, the result in experiment [13] and in [14] was inactive.

For `C=CCCCC/C=C\CC#CC#C[C@@H](O)C=C`, the GI50 in [1] was 74 nM; in [2], 190 nM; in experiment [3], 390 nM; in experiment [4] it was 390 nM; in experiment [5], 1300 nM; in [6] it was 1700 nM. Further, the TGI is 120 nM in experiment [1]; 300 nM in experiment [2]; 850 nM in experiment [3]; 880 nM in [4]; 3100 nM in experiment [5]; 5100 nM in experiment [6]. The CC50 was 210 nM in [1]; 510 nM in experiment [2]; 1900 nM in experiment [3]; 1900 nM in experiment [4]; 5400 nM in experiment [5]; 9800 nM in [6]. For the same molecule, the RatioLC50 in experiment [7] was 2.4; in experiment [8], 9; in [9], 9; in [10] it was 26; in experiment [11], 47. Besides, the Selectivity Index in experiment [12] was 4.7.

Turning to `C=CCCC/C=C\[C@H](O)C#CC#C[C@H](O)C=C`, the TGI worked out at 12000 nM in experiment [1] and 29000 nM in [3]. For the same molecule, in [12], the Selectivity Index came to 2.4.

For `C=CCCCCC/C=C\CC#CC#CC(O)CC` (stereo not given), the TGI was determined as 3300 nM in experiment [1] and 7000 nM in [3]. For the same molecule, the Selectivity Index in experiment [12] amounted to 2.1.

As to `C=CCCCCC(O)/C=C/C#CC#C[C@@H](O)C=C` (mixture of isomers), the TGI in [1] was found to be 360 nM; in [3], 4200 nM. The Selectivity Index in experiment [12] came to 12.

The values above are taken from ChEMBL document CHEMBL4665845, “CRISPR-Cas9 Genome-Wide Knockout Screen Identifies Mechanism of Selective Activity of Dehydrofalcarinol in Mesenchymal Stem-like Triple-Negative Breast Cancer Cells” (2020).
